According to ChEMBL document CHEMBL4376851 (J Med Chem, 2020):

Columns and labels:
[1] = target: T1, Aldo-keto reductase family 1 member B1 (Rattus norvegicus, UniProt P07943); assay: Inhibition of rat lens ALR2 using D,L-glyceraldehyde as substrate incubated for 1 min and measured up to 4 mins using 1% DMSO-dissolved compound by spectrophotometric analysis
Procedure, shortened: (§1)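 ALR2 purified from lenses of male Wistar rats (8–9 weeks, 200–230 g); in vitro reduction of D,L-glyceraldehyde (5.0 mM) monitored. Solvent was water or 1% DMSO. Same enzyme batch throughout. IC50 is the mean of two measurements or mean ± SD of at least three.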

[2] = Inhibition of rat kidney ALR1 using sodium D-glucuronate as substrate incubated for 1 min and measured up to 4 mins using H2O-dissolved compound by spectrophotometric analysis
Procedure, shortened: (§2)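 ALR1 purified from kidneys of male Wistar rats (8–9 weeks, 200–230 g); reduction of D-glucuronate monitored. Inhibitor dissolved in water. I (%) is inhibition at 100 μM inhibitor. Same enzyme batch throughout. Values are means of two measurements or mean ± SD of at least three.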

[3] = target: T1, Aldo-keto reductase family 1 member B1; assay: Inhibition of rat lens ALR2 using D,L-glyceraldehyde as substrate incubated for 1 min and measured up to 4 mins using H2O-dissolved compound by spectrophotometric analysis; procedure, shortened: as §1
Rattus norvegicus [4] = organism: Rattus norvegicus; assay: Inhibition of rat kidney ALR1 at 100 uM using sodium D-glucuronate as substrate incubated for 1 min and measured up to 4 mins using H2O-dissolved compound by spectrophotometric analysis relative to control; procedure, shortened: as §2
Rattus norvegicus [5] = organism: Rattus norvegicus; assay: Selectivity index, ratio of IC50 for rat kidney ALR1 using sodium D-glucuronate as substrate incubated for 1 min and measured up to 4 mins using H2O-dissolved compound to IC50 for rat lens ALR2 using D,L-glyceraldehyde as substrate incubated for 1 min and measured up to 4 mins using H2O-dissolved compound
Procedure, shortened: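 Selectivity factor computed as IC50(ALR1, rat kidney, D-glucuronate) divided by IC50(ALR2, rat lens, D,L-glyceraldehyde), both measured with compounds in water.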

[6] = Antioxidant activity assessed as DPPH radical scavenging activity by measuring reduction in absorbance at 200 uM after 30 mins (reference value: 0.013 +/- 0.012); assay type: functional
Procedure, shortened: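 Stable DPPH radical, 50 μM in ethanol, incubated without (blank) or with test compound at 200 μM; absorbance decline at 518 nm read after the initial 30-min interval. Mean ± SD of at least three measurements.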

[7] = target: T1, Aldo-keto reductase family 1 member B1; assay: Inhibition of rat lens ALR2 using 4-hydroxynonenal as substrate incubated for 1 min and measured up to 4 mins by spectrophotometric analysis
Procedure, shortened: (§3)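 Rat lens ALR2 with methylglyoxal (0.5 mM), 4-hydroxynonenal (0.5 mM) or GS-HNE (1.0 mM). IC50 is mean ± SD of at least three measurements.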

[8] = target: T1, Aldo-keto reductase family 1 member B1; assay: Inhibition of rat lens ALR2 using methylglyoxal as substrate incubated for 1 min and measured up to 4 mins by spectrophotometric analysis; procedure, shortened: as §3
[9] = target: T2, Sorbitol dehydrogenase (Ovis aries) (UniProt P07846); assay: Inhibition of sheep liver sorbitol dehydrogenase at 100 uM using sorbitol as substrate measured for 4 mins in presence of NAD+ by spectrophotometric analysis relative to control
T2 sequence (whole entry): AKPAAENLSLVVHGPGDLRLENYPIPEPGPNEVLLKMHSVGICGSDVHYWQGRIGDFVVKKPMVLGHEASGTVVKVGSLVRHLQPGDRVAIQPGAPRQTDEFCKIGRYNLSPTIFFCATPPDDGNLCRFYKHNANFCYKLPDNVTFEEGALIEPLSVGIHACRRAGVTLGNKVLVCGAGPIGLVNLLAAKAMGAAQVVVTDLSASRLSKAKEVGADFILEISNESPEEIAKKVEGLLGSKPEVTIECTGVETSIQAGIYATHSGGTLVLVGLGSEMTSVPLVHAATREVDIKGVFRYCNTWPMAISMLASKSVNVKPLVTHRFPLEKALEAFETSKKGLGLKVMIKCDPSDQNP

[10] = target: T1, Aldo-keto reductase family 1 member B1; assay: Inhibition of rat lens ALR2 using 4-hydroxynonenal glutathione as substrate incubated for 1 min and measured up to 4 mins by spectrophotometric analysis; procedure, shortened: as §3
Homo sapiens = organism: Homo sapiens; assay: Selectivity index, ratio of IC50 for human AKR1B10 to IC50 for human AKR1B1 expressed in Escherichia coli
Procedure, shortened: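 Ratio of IC50s against recombinant human AKR1B10 and AKR1B1, each measured without DMSO as inhibition of DL-glyceraldehyde reduction. AKR1B10 used 5 mM substrate, 0.12 mM nicotinamide adenine dinucleotide phosphate cofactor and 10 μg/mL protein. AKR1B1 used the rat-lens ALR2 assay conditions at 5 μg/mL protein. IC50s are mean ± SD of at least three measurements.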

[11] = target: Aldo-keto reductase family 1 member B1 (Rattus norvegicus) (UniProt P07943); assay: Inhibition of ALR2 in rat lens assessed as reduction in sorbitol accumulation preincubated for 30 mins followed by D-glucose addition and measured after 3 hrs by resazurin based fluorescence analysis
Procedure, shortened: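 Isolated eye lenses from female Wistar rats (9–10 weeks, 210–250 g) incubated with 50 mM glucose, alongside glucose-free and glucose-only controls. Inhibitor at 1, 10, 50 and 100 μM; lens sorbitol measured. Mean ± SEM of at least five independent incubations.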

[12] = target: Aldo-keto reductase family 1 member B1 (Homo sapiens, UniProt P15121); assay: Inhibition of human AKR1B1 expressed in Escherichia coli using D,L-glyceraldehyde as substrate incubated for 1 min and measured up to 4 mins using by spectrophotometric analysis
[13] = target: Aldo-keto reductase family 1 member B10 (Homo sapiens, UniProt O60218); assay: Inhibition of human AKR1B10 using D,L-glyceraldehyde as substrate incubated for 1 min and measured up to 4 mins using by spectrophotometric analysis
Chain of Aldo-keto reductase family 1 member B10 (O60218 whole entry): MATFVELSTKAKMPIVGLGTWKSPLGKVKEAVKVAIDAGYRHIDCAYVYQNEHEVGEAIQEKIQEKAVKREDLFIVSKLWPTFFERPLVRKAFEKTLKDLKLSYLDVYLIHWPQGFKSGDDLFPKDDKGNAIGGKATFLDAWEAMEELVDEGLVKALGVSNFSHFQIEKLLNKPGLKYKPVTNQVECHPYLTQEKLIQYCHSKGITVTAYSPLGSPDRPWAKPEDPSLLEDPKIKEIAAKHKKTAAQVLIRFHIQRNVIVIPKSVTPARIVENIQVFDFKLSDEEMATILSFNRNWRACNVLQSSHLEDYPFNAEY
Procedure, shortened: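 Human recombinant AKR1B10 at 10 μg/mL protein with 5 mM DL-glyceraldehyde substrate and 0.12 mM NADPH cofactor. Run without DMSO. IC50 is mean ± SD of at least three measurements.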

IC50 [1] | IC50 [2] | IC50 [3] | inhibition (Rattus norvegicus [4]) | Ratio IC50 (Rattus norvegicus [5]) | IC50 [7] | IC50 [8] | inhibition [9] | IC50 [10] | Ratio IC50 (Homo sapiens) | inhibition [11] | IC50 [12] | IC50 [13] | SMILES | Reduction in absorbance at 518 nm (DPPH) [6]
118 nM | > 100000 nM | 85 nM | 13.4% | > 1180 | – | – | – | – | – | – | – | – | COCn1nc2c3ccccc3n(CC(=O)O)c2nc1=O | 0.042
– | 35000 nM | – | – | – | – | – | – | – | – | – | – | – | O=C(O)Cn1c2ccccc2c2nnc(S)nc21 | 0.219
787 nM | > 100000 nM | 434 nM | 37.8% | > 230 | – | – | – | – | – | – | – | – | O=C(O)Cn1c2ccccc2c2nn(Cc3ccccc3)c(=O)nc21 | –
– | – | – | – | – | – | – | – | – | – | – | – | – | COc1ccc2[nH]cc(CCNC(C)=O)c2c1 | 0.022
233 nM | 20200 nM | 120 nM | – | 168 | – | – | – | – | – | – | – | – | O=C(O)Cn1nc2c3ccccc3n(CC(=O)O)c2nc1=O | –
51 nM | > 100000 nM | 42 nM | 24% | > 2380 | 216 nM | 40 nM | 0.9% | 292 nM | > 850 | Dose-dependent effect | 66 nM | 56200 nM | O=C(O)Cn1c2ccccc2c2n[nH]c(=O)nc21 | 0.057
